From PubChem
TRPC4 act: activators of mouse TRPC4 channel, primary screen, Fluo4 calcium, HEK293 TRPC4beta/mu-opioid cells; 310,000 tested, 0.49% active; Short transient receptor potential channel 4 (Mus musculus), Q9QUQ5; Fluo4 calcium fluorescence; stronger effect = higher value; B-score at 10 µM;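 active = B-score above 5 SD of library B-scores, and initial fluorescence ratio not above library mean plus 5 SD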;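 note: positive B-score marks a calcium rise read as TRPC4 activation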
Target sequence (Q9QUQ5 whole entry, looked up): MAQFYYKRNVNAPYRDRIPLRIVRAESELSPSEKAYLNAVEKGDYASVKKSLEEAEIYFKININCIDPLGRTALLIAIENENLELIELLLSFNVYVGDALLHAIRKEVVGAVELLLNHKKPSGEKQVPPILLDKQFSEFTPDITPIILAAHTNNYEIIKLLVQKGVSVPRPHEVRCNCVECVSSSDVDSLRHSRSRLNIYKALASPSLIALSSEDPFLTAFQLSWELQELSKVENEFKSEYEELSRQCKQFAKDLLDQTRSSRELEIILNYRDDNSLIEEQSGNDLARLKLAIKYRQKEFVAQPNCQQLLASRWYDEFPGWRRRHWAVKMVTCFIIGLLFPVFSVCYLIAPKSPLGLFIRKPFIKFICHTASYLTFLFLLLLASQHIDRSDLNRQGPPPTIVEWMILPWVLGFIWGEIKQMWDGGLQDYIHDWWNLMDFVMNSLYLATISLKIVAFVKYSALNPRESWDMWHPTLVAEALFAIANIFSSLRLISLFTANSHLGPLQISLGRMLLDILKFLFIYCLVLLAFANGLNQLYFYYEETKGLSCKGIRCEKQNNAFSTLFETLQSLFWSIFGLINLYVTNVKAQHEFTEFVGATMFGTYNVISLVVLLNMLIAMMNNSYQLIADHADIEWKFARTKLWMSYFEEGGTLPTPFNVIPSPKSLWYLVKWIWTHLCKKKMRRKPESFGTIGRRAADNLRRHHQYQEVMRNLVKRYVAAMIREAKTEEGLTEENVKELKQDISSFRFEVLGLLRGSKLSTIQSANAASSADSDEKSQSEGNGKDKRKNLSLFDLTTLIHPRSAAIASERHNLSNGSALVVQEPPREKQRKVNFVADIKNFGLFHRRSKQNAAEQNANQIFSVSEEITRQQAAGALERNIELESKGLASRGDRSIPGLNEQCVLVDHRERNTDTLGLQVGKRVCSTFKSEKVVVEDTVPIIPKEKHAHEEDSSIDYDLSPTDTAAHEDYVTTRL
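System: HEK293 cells stably co-expressing mouse TRPC4beta and mu-opioid receptor; Schedule: Fluo4 dye loading 45 min at room temperature, 110 s recording; Detection: Fluo4 fluorescence, kinetic; Evaluation: B-scored integrated calcium fluorescence ratio; Controls: buffer (low) and maximal DAMGO (high).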
TRPC6 activator: mouse TRPC6 channel activators, primary screen, cell-based, HEK293, membrane potential dye; AID 2550, 2010; HEK293-TRPC6 membrane potential dye fluorescence; stronger effect = higher value; 310,000 tested, 0.13% active; B-score at 10 µM;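 active = B-score of the integrated fluorescence ratio above library mean plus 3 SD, and starting fluorescence ratio within library mean plus 5 SD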;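 note: higher score means more depolarization so channel activation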
TRPC4 inh: inhibitors of mouse TRPC4 channel, primary screen, Fluo4 calcium, HEK293 TRPC4beta/mu-opioid cells; Short transient receptor potential channel 4 (Mus musculus), Q9QUQ5; DAMGO-evoked Fluo4 calcium flux; stronger effect = lower value; B-score at 10 µM; 300,000 tested, 0.39% active; AID 2247, 2010;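 active = B-score over 3 SD under the library average, no early fluorescence shift, positive overall ratio signal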
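Material: HEK293 cells with stable TRPC4beta plus mu-opioid receptor expression / Probe or stimulus: DAMGO in two steps, submaximal then maximal / Compound: single concentration per test compound / Technique: kinetic Fluo4 fluorescence imaging of calcium influx / Read-out: per-well B score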
TRPC4 PAM: positive allosteric modulators of TRPC4, primary screen, cell-based, mouse TRPC4beta, HEK293 mu-opioid, Fluo-4 calcium; Short transient receptor potential channel 4 (Mus musculus), Q9QUQ5; DAMGO EC20, Fluo-4 Ca2+ flux; stronger effect = higher value; B-score at 10 µM; 310,000 tested, 0.42% active; AID 2227, 2009;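 active = B-score of calcium response area above 5 SD of library B-scores, with initial fluorescence ratio within 5 SD of library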;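 note: B-score of integrated fluorescence ratio over time as area under calcium response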
TRPC6 inhibitor: mouse TRPC6 channel inhibitors, primary screen, cell-based, HEK293, membrane potential dye. ACh-evoked depolarization; stronger effect = lower value. 310,000 tested, 1.1% active. Short transient receptor potential channel 6 (Mus musculus), Q61143. B-score at 10 µM;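 active = B-score under library mean minus 3 SD, initial fluorescence not abnormally high, positive integrated signal ratio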;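 note: B-score derived from integrated fluorescence ratio over the kinetic read; more negative B-score means stronger inhibition of depolarization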
Active calls of the source: *; i = inactive. This is a sample that favours compounds with a hit; in the whole collection about 2.3% have one here.

SMILES	TRPC4 act	TRPC6 activator	TRPC4 inh	TRPC4 PAM	TRPC6 inhibitor
CCCN(CCC)CCCNC(=O)c1ccc2c(Cl)c3c(nc2c1)CCC3	124*	i	i	i	i
CCC(=O)N1CCc2cc(OC)c(OC)cc2C1COc1ccc(C(=O)OC)cc1 (stereo not given)	i	i	i	i	i
Cc1cc(C)c(C)c(OCCN2CCOCC2)c1	i	i	i	10*	i
CCCC(=O)Nc1c(-c2ccccc2)c(=O)c(C)nn1-c1ccc(Cl)cc1	78*	i	i	i	i
COC(=O)c1[nH]c2ccccc2c1NC(=O)CN1CC(C)OC(C)C1 (stereo not given)	i	i	i	i	i
CCN(CC)CCCOc1ccc(Cl)c(Cl)c1	46*	i	i	24*	i
Cc1[nH]c2ccc(C(=O)OC(C)C(=O)N(C)c3ccccc3)cc2c1C (stereo not given)	i	i	-7*	i	i
CCN(CC)CCOc1ccc(Br)cc1	i	i	i	11*	i
CCCN(CCC)CCCNC(=O)CS(=O)Cc1nc(-c2ccc(OC)c(OC)c2)oc1C (stereo not given)	64*	i	i	i	i
COc1cc(CN2CCCC(C(=O)c3ccc4c5c(cccc35)CC4)C2)cc(OC)c1O (stereo not given)	44*	i	i	i	i
C=CCn1cc(C(=O)NCCCN(CC)CC)c(=O)c2cc(S(=O)(=O)N3CCC(C)CC3)ccc21	i	i	i	i	i
CCN1CCN(C2=C(NS(=O)(=O)c3ccc(NC(C)=O)cc3)C(=O)c3ccccc3C2=O)CC1	i	i	i	i	i
COc1ccc(C)cc1N(C)C(=O)Cc1c(C(=O)O)n(C)c2ccccc12	i	i	i	i	i
COc1ccc(C2=CSC3=NCCN23)cc1Cl	i	i	i	i	i
CCOC(=O)c1c(NC(=O)C2CCCO2)sc2c1CCC2 (stereo not given)	i	i	i	15*	i
CCOC(=O)c1cnc2ccc(C(=O)OC)cc2c1NCCc1ccc(OC)c(OC)c1	i	i	i	i	i
CCn1c(SCC(=O)Nc2nccc(C)n2)nc2ccccc21	i	i	i	i	i
O=c1c2cc(Br)ccc2nc(-c2cccc(C(F)(F)F)c2)n1O	193*	i	i	i	i
Cc1ccc(Cn2c(=N)c(C(=O)NCC3CCCO3)cc3c(=O)n4cccc(C)c4nc32)cc1 (stereo not given)	i	i	i	i	i
Nc1c2c(nc3ccccc13)CCCC2	i	i	i	i	-5.35*
CCN(CC)C(=O)c1sc2nc(-c3ccccn3)[nH]c(=O)c2c1C	68*	i	i	i	i
Fc1ccc(Nc2ncnc3sc4c(c23)CCC4)cc1	i	i	i	66*	i
Cc1ccc(C)c(CN2CCC(CNC(=O)Nc3ccc(C)c(C)c3)CC2)c1	i	i	i	11*	i
O=C1CCCc2c1[nH]c1ccc(Cl)cc21	i	i	i	i	i
COc1ccc(CCN(C)C2CCCN(S(=O)(=O)c3ccccc3)C2)cc1OC (stereo not given)	i	i	i	i	i
SMILES	TRPC4 act	TRPC6 activator	TRPC4 inh	TRPC4 PAM	TRPC6 inhibitor
COc1ccc(NC(=O)CCC(=O)c2ccc(C(C)C)cc2)cc1	i	i	i	i	i
Cc1cccc(OCCCOc2cccc3cccnc23)c1C	i	i	i	11*	i
Cc1cc(S(=O)(=O)NC2CCN(Cc3ccccc3)CC2)c(C)cc1Cl	i	i	i	20*	i
COc1cccc(/C=C2\SC(=S)N(CC3CCCO3)C2=O)c1 (stereo not given)	i	i	-6*	i	i
N#CC(C(N)=O)=C1CCCCC1	i	i	i	i	i
OCC1(CCc2ccccc2)CCN(Cc2cc(Cl)ccc2O)CC1	i	i	-7*	i	i
COCC(C)OC(=O)C(C#N)c1nc2ccccc2nc1N1CCN(Cc2ccccc2)CC1 (stereo not given)	i	i	i	i	i
Cc1cc(C)nc(Nc2nc(=O)c3ccccc3s2)n1	i	i	i	55*	i
COc1cccc(OCCOCCNCCO)c1	89*	i	i	i	i
C=CCN1C(=O)/C(=C/C=C2/N(CC)c3ccc(S(=O)(=O)N(C)C)cc3N2CC)SC1=S	64*	i	i	10*	i
O=C(CN1CCCCCC1)Nc1ccccc1Oc1ccccc1	i	i	-6*	i	i
C=CCn1c(SCC(=O)NC2CCCC2)nc2c([nH]c3ccccc32)c1=O	i	i	i	i	i
CCn1c(=N)n(CC(=O)c2ccc(Br)s2)c2ccccc21	i	i	-6*	i	i
CCOC(=O)C1Cc2ccccc2CN1 (stereo not given)	i	i	i	i	i
C/C(CC(=O)N(C(C)C)C(C)C)=N\NC(=O)COc1ccc(Cl)cc1Cl	i	i	-6*	i	i
C=CCn1c(SCC(=O)N2CCCCC2)nnc1-c1ccncc1	75*	i	i	i	i
